Experimental data collected from several papers.
Lines come from different studies, so protocols differ.
Target: Serine/threonine-protein kinase DCLK3 (DCLK3, Homo sapiens, UniProt Q9C098)
One construct used (Q9C098 1-648): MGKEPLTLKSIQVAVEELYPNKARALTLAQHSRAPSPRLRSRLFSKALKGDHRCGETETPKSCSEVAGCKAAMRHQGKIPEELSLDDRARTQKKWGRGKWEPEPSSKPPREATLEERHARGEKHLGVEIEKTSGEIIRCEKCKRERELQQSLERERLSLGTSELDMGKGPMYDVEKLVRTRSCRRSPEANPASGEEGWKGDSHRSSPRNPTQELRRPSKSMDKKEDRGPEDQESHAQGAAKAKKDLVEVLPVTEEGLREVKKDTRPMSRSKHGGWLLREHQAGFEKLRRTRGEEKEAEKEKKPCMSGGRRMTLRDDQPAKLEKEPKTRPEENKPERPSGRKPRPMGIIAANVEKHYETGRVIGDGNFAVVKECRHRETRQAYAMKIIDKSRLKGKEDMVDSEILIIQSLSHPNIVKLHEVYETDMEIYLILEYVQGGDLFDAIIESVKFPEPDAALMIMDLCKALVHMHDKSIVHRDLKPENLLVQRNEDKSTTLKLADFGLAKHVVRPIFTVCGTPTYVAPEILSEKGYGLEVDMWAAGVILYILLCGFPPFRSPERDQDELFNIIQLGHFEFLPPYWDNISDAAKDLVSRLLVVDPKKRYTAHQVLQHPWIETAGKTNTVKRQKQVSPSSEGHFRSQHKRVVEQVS

SMILES	assay	conditions	endpoint	value
COc1cc(Cl)c(C(=O)N[C@@H](CN[C@H]2CC[C@@H](N)CC2)Cc2ccc(C#N)cc2)cc1-c1ccc(CN[C@H](C)c2ccc(C)cc2)o1	enzyme activity, inhibitor	1 µM	remaining activity	89%
CN1CC(Oc2cnc(C#N)cc2-c2ccn3nc(NC(=O)C4CC4)cc3c2)C1	enzyme activity, inhibitor	1 µM	inhibition	-4%
COc1cc(-c2cn(C3CCc4ccccc4N(CC(F)(F)F)C3=O)nn2)ccc1-n1ccc(C)n1 (stereo not drawn)	cell-free assay, competition with immobilised ligand	1 µM	remaining binding	100%
Cc1ccc(NC(=O)c2ccc(C)c(C(F)(F)F)c2)cc1C#Cc1nn(C2CCC(O)CC2)c2ncnc(N)c12 (stereo not drawn)	cell-free assay	10 µM	remaining signal	101%
COc1ccc2c(O[C@@H]3C[C@H]4C(=O)N[C@]5(C(=O)O)CC5/C=C\CCCCC[C@H](NC(=O)OC5CCCC5)C(=O)N4C3)cc(-c3csc(NC(=O)C(C)C)n3)nc2c1C (stereo partly drawn)	cell-free assay, competition with immobilised ligand	1 µM	remaining binding	96%
Nc1ncnc2occ(-c3ccc(NC(=O)Nc4cc(C(F)(F)F)ccc4F)cc3)c12	cell-free assay, inhibitor	20 µM	remaining signal	24%
Cc1cnc(NC2CCOCC2)nc1-n1cnc(C(=O)NC(CN)c2cc(F)cc(Cl)c2)c1 (stereo not drawn)	enzyme activity, inhibitor, radiometric	1 µM	remaining activity	56%
Cc1ccc(C(=O)Nc2ccc(CN3CCN(C)CC3)c(C(F)(F)F)c2)cc1C#Cc1cnc2cccnn12	enzyme activity, inhibitor	23.5 nM	remaining activity	100%
Cc1cc(NC(=O)c2cccc3cc(-c4cccc5[nH]nc(N)c45)ccc23)ccc1F	enzyme activity, inhibitor	0.1 µM	activity vs control	110%
